# GASC-1 inh: human JMJD2C demethylase inhibition; inhibition, % at 2.35 µM; GST-JMJD2C(1-420) H3K9me3 demethylation, DELFIA europium; actives 0.069% (n = 330,000); Q9H3R0; AID 2099;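 active = more than half of a compound's replicate wells show inhibition beyond 50%, single wells judged on their own value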;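 note: signal counts dimethyl H3K9 product captured on neutravidin plate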
# Target sequence (Q9H3R0 1-420 limits assumed): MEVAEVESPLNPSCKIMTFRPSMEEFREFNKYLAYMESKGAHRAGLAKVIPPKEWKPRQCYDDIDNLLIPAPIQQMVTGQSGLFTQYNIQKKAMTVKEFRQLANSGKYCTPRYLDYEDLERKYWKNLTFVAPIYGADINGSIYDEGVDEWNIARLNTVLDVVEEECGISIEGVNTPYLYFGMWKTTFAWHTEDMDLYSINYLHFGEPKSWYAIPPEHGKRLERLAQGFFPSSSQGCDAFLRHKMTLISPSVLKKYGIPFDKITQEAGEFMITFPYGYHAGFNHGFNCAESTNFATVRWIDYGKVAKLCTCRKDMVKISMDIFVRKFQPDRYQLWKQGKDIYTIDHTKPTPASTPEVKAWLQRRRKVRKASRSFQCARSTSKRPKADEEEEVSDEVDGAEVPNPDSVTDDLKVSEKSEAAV
# GRIN3A LBD mod: NR3A (human) ligand-binding domain modulation; NR3A LBD differential scanning fluorimetry, Tm shift; 0% = protein alone, 100% = glycine-bound protein; actives 2.5% (n = 340,000); Tm shift relative to glycine control, % at 25 µM; AID 1259313;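 active = melting temperature shift of at least 10% of the positive control shift, at one fixed dose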
# Rtt109 Vps75: inhibitors of Candida albicans Rtt109/Vps75 histone acetyltransferase. Q5AAJ8. purified Rtt109/Vps75, ThioGlo CoA-SH fluorescence, 4 h. inhibition, % at 34.9 µM. actives 0.16% (n = 330,000). AID 540336;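 active = inhibition of at least 50% in every replicate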
# T cell modulator: modulates CD8 T cell binding to vesicles; response (vesicle binding), % at 7 µM; actives 0.068% (n = 330,000); 2C CD8+ T cell-vesicle binding, flow cytometry; stronger effect = lower value;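 active = response, share of CD8 T cells binding vesicles, and their 90th percentile fluorescence all below set limits, cut at about 80% in these data, passing the limit was not always enough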;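 note: values below 100% mean blocked vesicle binding to the CD8+ T cells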
#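 material = purified 2C TCR transgenic mouse naive CD8+ T cells | controls = Unloaded micro-vesicles (low), QL9 vesicles with 0.7% DMSO (high) | detection = cytometric PE anti-B7-1 and Alexa647 anti-CD8 signals after 1% paraformaldehyde fixation | incubation = binding step 1.5 h, 37 °C, antibody labelling 20 min, ice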
# Hits are given with their value; 0 = inactive; ? = inconclusive; - = no result shown. This is a sample that favours compounds with a hit; in the whole collection about 2.8% have one here.
SMILES,GASC-1 inh,GRIN3A LBD mod,Rtt109 Vps75,T cell modulator
COc1cccc(C(=O)NCCS(=O)(=O)NC2CCCC2)c1,?,0,0,0
Cc1ccc(C)c(Nc2cc(C)nc3ccccc23)c1,0,0,0,0
CN(C)c1ccc(NC(=O)c2sc(SCC(=O)Nc3ccc(Br)cc3)nc2N)cc1,0,16,0,0
COC(=O)[C@H](CCSC)NC(=O)Cn1cnc(C(=O)Nc2ccc(C)c(C)c2)n1,-,13,0,-
CCOC(=O)c1cn(-c2c(Cl)cccc2Cl)c2cc(Cl)c([N+](=O)[O-])cc2c1=O,0,0,-,0
COc1ccc(NS(=O)(=O)c2ccc3oc(SCc4ccc(F)cc4)nc3c2)cc1,0,13,0,0
COc1ccc(C)cc1S(=O)(=O)Nc1ccc2c(c1)N(C(C)=O)CCC2,0,0,0,0
Cc1cccc2c(N=Nc3ccc(S(=O)(=O)Nc4cccc(Cl)c4)cc3[N+](=O)[O-])c(O)[nH]c12,0,13,0,0
COc1ccc(CCNC(=O)CN2C(=O)NC3(CCCCC3C)C2=O)cc1 (stereo not given),0,0,51,0
COCCCn1c(SCc2cccc(C(F)(F)F)c2)nc2cc(OC)c(OC)cc2c1=N,0,10,-,0
Cc1ccc(NC(=S)N(CCCN2CCCC2)Cc2cccn2Cc2ccc(Cl)cc2)cc1Cl,0,0,0,0
O=C(Nc1cccc(C(=O)O)c1)Nc1ccc2c(c1)OCO2,0,24,0,0
CCOc1ccc(S(=O)(=O)NCCC(=O)NCc2ccc(OC)c(OC)c2)cc1,0,0,0,0
C=CCN(C(=O)c1csnn1)C(C(=O)NC1CCCC1)c1ccccc1 (stereo not given),0,0,0,0
O=C(c1ccc(C#CC2(O)CCCCC2)cc1)N1CCN(C(c2ccccc2)c2ccccc2)CC1,0,12,0,0
Brc1cccc(Nc2nc(-c3cccnc3)cs2)c1,0,43,0,0
CSc1ccc(S(=O)(=O)Nc2ccc(NC(C)=O)cc2)cc1,0,0,0,0
O=C(Nc1nc2ccccc2s1)C1CCN(S(=O)(=O)c2cc([N+](=O)[O-])ccc2Cl)CC1,0,0,0,0
CN(c1ccccc1)S(=O)(=O)c1cccc(NS(=O)(=O)c2cccc(C(=O)O)c2)c1,0,0,0,0
O=C(CNC(=O)c1ccccc1F)N/N=C/c1cccnc1,0,0,0,0
NC(CCC(=O)NC(CS)C(=O)NCC(=O)O)C(=O)O (stereo not given),-,0,0,-
Cc1oc(-c2cccs2)nc1CNC[C@H]1O[C@@H](n2cnc(C(N)=O)n2)[C@H](O)[C@@H]1O,-,0,0,-
CCN(C[C@H]1N[C@@](Cc2ccccc2)(C(=O)OC)[C@H]2C(=O)N(Cc3ccccc3)C(=O)[C@@H]12)S(=O)(=O)c1ccc(-c2ccccc2)cc1,0,0,0,0
O=C(OCc1csc(Nc2ccccc2)n1)c1ccc(Cl)cc1,0,11,0,0
Nc1nnc(CC(=O)N/N=C/c2cccc([N+](=O)[O-])c2)s1,0,0,0,0
SMILES,GASC-1 inh,GRIN3A LBD mod,Rtt109 Vps75,T cell modulator
O=C(Nc1ccc(Cl)cn1)c1cc2c(s1)-c1ccccc1OC2,0,15,0,0
COc1ccc(S(=O)(=O)/N=C2/C=CC(=O)C(C)=C2C)cc1,0,0,0,0
Nc1ccc2c(c1)C(=O)c1ccc(N)cc1-2,-,0,0,-
CCOc1ccc2c(ccc(/C=C/c3cc(C)c4cccnc4c3O)[n+]2C)c1,-,0,0,-
CCOC(=O)c1ccc(NC(=S)N2CCSC2c2c(F)cc(F)cc2F)cc1 (stereo not given),0,0,0,0
CC(C)OCC1CC(CC(=O)NC(=S)Nc2cccc([N+](=O)[O-])c2)C(=O)O1 (stereo not given),0,0,0,0
Cc1cc2c(n1-c1ccc(C(=O)O)cc1)CCCCC2,0,-,-,0
CCc1cccc(CC)c1NC(=O)COC(=O)c1cccc(S(=O)(=O)N2CCc3ccccc3C2)c1,0,0,0,0
O=C(CSc1nnc(NC(=O)c2ccco2)s1)Nc1cccc(F)c1,0,28,0,0
C/C(=N\NC(=O)Cn1cc([N+](=O)[O-])cn1)c1ccco1,0,0,0,0.0
COc1cc2c(cc1OC)C(C)N(C(=O)c1c(C)noc1C)CC2 (stereo not given),0,0,0,0
N#C/C(=C\c1ccc(-c2ccccc2Cl)o1)C(=O)Nc1nc2ccccc2s1,0,18.3,0,0
CSc1nc(C)cc(-c2cc(C(=O)Nc3ccccc3)on2)n1,0,-,-,0
CC(C)(C)c1ccc(/C=C2\Oc3cc(O)ccc3C2=O)cc1,0,17,-,0
O=C(NCCN1CCCCC1)Nc1ccc([N+](=O)[O-])cc1,0,0,51.2,0
O=C(Nc1ccc(NC(=O)c2cccnc2Cl)cc1)c1cccc(Cl)c1,0,21.9,0,0
COC(=O)[C@]1(C)N[C@H](CN(C)S(=O)(=O)c2ccc(OC(F)(F)F)cc2)[C@@H]2C(=O)N(C)C(=O)[C@@H]21,-,0,0,0.0
CN(Cc1c(C(=O)N/N=C/c2cccc(F)c2)nnn1-c1nonc1N)C1CCCCC1,0,0,0,0
COc1cc(/C=C/C(=O)N2C(=O)c3cccc(N)c3C2=O)cc(OC)c1OC,0,0,0,0
COc1ccc(S(=O)(=O)n2nc(-c3ccc(Cl)cc3)cc2N)cc1OC,0,14,0,0
COc1cc(/C=N/NC(=O)c2cc3c(ccc4ccccc43)o2)cc(OC)c1O,0,-,0,0
COc1ccc(C2SCCN2C(=S)Nc2cccc(Cl)c2)cc1 (stereo not given),0,15.7,0,0
COC(=O)c1ccc(NC(=S)NCCc2cccc(C)c2)cc1,0,24,0,0
O=C(Nc1ccccc1)c1cccnc1NCCc1ccccc1,0,0,0,0
COC(=O)[C@]1(C)N[C@H](CN(C)C(=O)NC(C)C)[C@@H]2C(=O)N(Cc3ccccc3)C(=O)[C@@H]21,0,0,0,0
SMILES,GASC-1 inh,GRIN3A LBD mod,Rtt109 Vps75,T cell modulator
Cc1ccc([N+](=O)[O-])cc1-c1ccc(/C=C(\C#N)c2[nH]nc(N)c2C#N)o1,0,17,0,0
COc1cc(/C=N/N(c2ccccc2)c2ccccc2)ccc1O,0,0,0,0
COC(=O)[C@H](CCSC)NC(=O)Cn1cnc2c(SC)nc(N)nc21,0,0,0,0
COc1ccc(/C=C/C(=O)O/N=C(\N)c2ccccn2)cc1OC,0,0,0,0
CCCn1c(=S)[nH]c2cc(C(=O)N3CCN(C4CCCCC4)CC3)ccc2c1=O,0,15,0,0
Cc1ccc(C(=O)NCC(=O)OCC(=O)NC(C)C2CC3CCC2C3)cc1 (stereo not given),-,0,51,-
CC(=O)Nc1ccc(NC(=O)/C=C/c2ccc(Cl)cc2)cc1,0,13,0,0
CN(C)C(CNC(=O)C1CCN(S(=O)(=O)c2cc(Cl)ccc2Cl)CC1)Cc1ccccc1 (stereo not given),-,0,0,-
CC1(C)NC(=O)N(CC(=O)OCC(=O)N2CCN(S(=O)(=O)c3ccccc3)CC2)C1=O,-,0,0,-
Cc1ccc(Nc2nc(-c3cccs3)cs2)nc1,0,24,0,0
O=C(Nc1nccs1)c1ccc(-c2ccc(Cl)cc2)o1,0,20,0,0
O=C(CSc1nc(NS(=O)(=O)c2ccccc2)cc(=O)[nH]1)Nc1ccc(Cl)cc1,-,0,0,-

# Screening data from PubChem.
